From ChEMBL document CHEMBL5661984, “Allosteric ligands for the pharmacologically dark receptors GPR68 and GPR65” (Nature, 2015)
Activity calls are given as the source filed them.

Legend:
[1] = Positive allosteric modulator activity at GPR68 R189M mutant transfected in human HEK293T cells assessed as proton-mediated calcium release at 10 uM incubated for 10 mins by Fluo-4 Direct calcium dye based FLIPR assay (reference value: 6.77 +/- 0.01); assay type: cell-based; details: HEK-293T
[2] = Toxicity in C57BL/6 mouse assessed as decreased contextual memory retrieval; details: in vivo
Procedure, shortened: (§1)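 Fear conditioning in wild-type and GPR68 KO C57BL/6J congenic mice. Training was 8 min: 3 pairings of a 30-s, 90 dB, 5 kHz tone with a 2-s, 0.6 mA foot shock. Context freezing scored at 24 h over 5 min; cue test at 48 h over 6 min. Freezing defined as no movement for 0.5 s. Compound 10 mg/kg in 10% Tween 80 or saline, 30 min before training. n=6–8 per group. Two-way ANOVA with Bonferroni post-hoc test.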

[3] = Positive allosteric modulator activity at GPR68 H269F mutant transfected in human HEK293T cells assessed as proton-mediated calcium release at 10 uM incubated for 10 mins by Fluo-4 Direct calcium dye based FLIPR assay (reference value: 1.57 +/- 0.01 %); details: HEK-293T, condition central nervous system disease
Mus musculus [4] = species on record: Mus musculus; assay: […] activity against GPR68 knockout C57BL/6 mouse assessed as contextual memory retrieval; assay type: functional, organism-based; procedure, shortened: as §1
[5] = Positive allosteric modulator activity at GPR68 E160Q mutant transfected in human HEK293T cells assessed as proton-mediated calcium release at 10 uM incubated for 10 mins by Fluo-4 Direct calcium dye based FLIPR assay (reference value: 6.86 +/- 0.04); assay type: cell-based; details: HEK-293T
[6] = Toxicity in C57BL/6 mouse assessed as improvement in learning and spatial memory at 30 mg/kg administered for 30 mins by hidden platform test; assay type: organism-based; details: in vivo, 0.5 h
[7] = molecular target: C-X-C chemokine receptor type 4 (Homo sapiens) (UniProt P61073); assay: Antagonist activity against CXCR4 receptor (unknown origin) transfected in human HEK293T cells at 10 uM incubated for 15 mins in presence of AMD3100 by luminescence counter analysis; assay type: functional, cell-based
Chain of C-X-C chemokine receptor type 4 (Homo sapiens) (P61073 whole entry): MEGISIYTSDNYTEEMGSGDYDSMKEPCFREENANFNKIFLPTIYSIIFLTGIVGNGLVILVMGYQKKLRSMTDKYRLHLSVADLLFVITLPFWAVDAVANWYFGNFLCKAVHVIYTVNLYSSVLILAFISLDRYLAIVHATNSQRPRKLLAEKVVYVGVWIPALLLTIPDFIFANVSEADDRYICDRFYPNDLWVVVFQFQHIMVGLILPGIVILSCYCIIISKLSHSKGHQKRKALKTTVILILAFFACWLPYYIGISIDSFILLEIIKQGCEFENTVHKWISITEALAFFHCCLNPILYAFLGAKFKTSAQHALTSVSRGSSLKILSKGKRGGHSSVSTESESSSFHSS
Procedure, shortened: (§2)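 HEK293-T cells transiently transfected with CXCR4 and the GloSensor cAMP reporter, plated in DMEM with 1% dialyzed FBS. Test compound at 10 μM in 20 mM HEPES/HBSS, pH 7.4, 15 min at room temperature. Agonist mode: luciferin (4 mM final) plus 200 nM isoproterenol added, 20 min. Antagonist mode: compound 10 min, then reference agonist at EC80 for 10 min, then luciferin/isoproterenol. Luminescence read. CXCL12 (1 or 3 μM) is the agonist control and AMD3100 (10 μM) the antagonist control. n=2.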

[8] = Positive allosteric modulator activity at GPR68 R189L mutant transfected in human HEK293T cells assessed as proton-mediated calcium release at 10 uM incubated for 10 mins by Fluo-4 Direct calcium dye based FLIPR assay (reference value: 6.85 +/- 0.02); assay type: cell-based; details: HEK-293T
[9] = Toxicity in C57BL/6 mouse assessed as improvement in learning and spatial memory at 10 mg/kg administered for 30 mins by hidden platform test; assay type: organism-based; details: in vivo, 0.5 h
[10] = molecular target: T1, G-protein coupled receptor 68 (Homo sapiens, UniProt Q15743); assay: Positive allosteric modulator activity at GPR68 expressed in human HEK293T cells assessed as cAMP production in presence of H+ proton by Split-luciferase based luminescence counter analysis (reference value: 6.53 to 6.72); assay type: functional, cell-based
T1 sequence (Q15743 whole entry): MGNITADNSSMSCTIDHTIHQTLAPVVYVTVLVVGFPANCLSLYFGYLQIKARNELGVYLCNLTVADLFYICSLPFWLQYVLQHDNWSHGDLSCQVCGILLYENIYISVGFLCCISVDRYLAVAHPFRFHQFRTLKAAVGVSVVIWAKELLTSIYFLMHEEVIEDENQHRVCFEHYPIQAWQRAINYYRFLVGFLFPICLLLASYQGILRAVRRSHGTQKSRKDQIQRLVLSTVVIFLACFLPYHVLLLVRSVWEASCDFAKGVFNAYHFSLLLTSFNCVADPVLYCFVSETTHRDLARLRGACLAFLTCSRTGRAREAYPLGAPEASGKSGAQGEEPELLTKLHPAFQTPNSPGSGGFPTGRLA

[11] = molecular target: T1, G-protein coupled receptor 68; assay: Positive allosteric modulator activity at GPR68 expressed in human HEK293T cells assessed as proton-mediated phosphatidylinositol hydrolysis on pH 8.4 at 10 uM incubated for 20 mins by TriLuxMicroBeta counter analysis; assay type: functional, cell-based
Procedure, shortened: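 GPR68-transfected HEK293-T cells labeled overnight with 3H-inositol (1 μCi/well) in inositol-free DMEM with 5% dialyzed FBS. Treated for 20 min at pH 8.4 in HBSS with 10 mM HEPES, 10 mM MES and 20 mM LiCl, compound at 10 μM. Extracted with 50 mM ice-cold formic acid, 30 min at 4°C. Captured on YSi beads and counted (cpm/well). n=3. 4-parameter logistic fit.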

[12] = molecular target: C-X-C chemokine receptor type 4 (Homo sapiens) (UniProt P61073); assay: Agonist activity against CXCR4 receptor (unknown origin) transfected in human HEK293T cells at 10 uM incubated for 15 mins in presence of CXCL12 by luminescence counter analysis; assay type: functional, cell-based; procedure, shortened: as §2
[13] = Positive allosteric modulator activity at GPR68 R189M mutant transfected in human HEK293T cells assessed as proton-mediated calcium release at 10 uM incubated for 10 mins by Fluo-4 Direct calcium dye based FLIPR assay (reference value: 1.43 +/- 0.01 %); details: HEK-293T, condition central nervous system disease
[14] = Positive allosteric modulator activity at GPR68 H269F mutant transfected in human HEK293T cells assessed as proton-mediated calcium release at 10 uM incubated for 10 mins by Fluo-4 Direct calcium dye based FLIPR assay (reference value: 6.44 +/- 0.02); assay type: cell-based; details: HEK-293T
[15] = molecular target: T1, G-protein coupled receptor 68; assay: Positive allosteric modulator activity at GPR68 expressed in human HEK293T cells assessed as proton-mediated calcium release at 10 uM incubated for 10 mins by Fluo-4 Direct calcium dye based FLIPR assay (reference value: 1.30 %); assay type: functional, cell-based
[16] = Positive allosteric modulator activity at GPR68 E160Q mutant transfected in human HEK293T cells assessed as proton-mediated calcium release at 10 uM incubated for 10 mins by Fluo-4 Direct calcium dye based FLIPR assay (reference value: 1.25 +/- 0.01 %); details: HEK-293T, condition central nervous system disease
[17] = Toxicity in C57BL/6 mouse assessed as improvement in cue memory at 10 to 30 mg/kg administered for 30 mins by Morris water maze test; assay type: organism-based; details: in vivo, 0.5 h, dose 10-30 mg/kg
[18] = Toxicity in C57BL/6 mouse assessed as improvement in contextual memory at 10 to 30 mg/kg administered for 30 mins; assay type: organism-based; details: in vivo, 0.5 h, dose 10-30 mg/kg
[19] = molecular target: T1, G-protein coupled receptor 68; assay: Positive allosteric modulator activity at GPR68 expressed in human HEK293T cells assessed as cAMP production in presence of H+ proton by Split-luciferase based luminescence counter analysis (reference value: 26.4 to 43.8 %); assay type: functional, cell-based; details: filed as positive allosteric modulator
Procedure, shortened: (§3)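 Proton concentration-response of GPR68 (wild type or E160A/K/Q, R189L/M, H269F mutants) in transiently transfected HEK293-T cells. Read-out: GloSensor cAMP, with luciferin loading 90 min at 37°C at pH 8.4. Run with and without increasing modulator concentrations; 20 min at room temperature before luminescence. Proton KA fixed to the proton EC50 without modulator. KB, τA, α, β fitted globally with an operational allosteric model. n=4.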

[20] = Positive allosteric modulator activity at GPR68 E160K mutant transfected in human HEK293T cells assessed as proton-mediated calcium release at 10 uM incubated for 10 mins by Fluo-4 Direct calcium dye based FLIPR assay (reference value: 1.38 +/- 0.01 %); details: HEK-293T, condition central nervous system disease
[21] = Positive allosteric modulator activity at GPR68 R189L mutant transfected in human HEK293T cells assessed as proton-mediated calcium release at 10 uM incubated for 10 mins by Fluo-4 Direct calcium dye based FLIPR assay (reference value: 1.42 +/- 0.01 %); details: HEK-293T, condition central nervous system disease
Mus musculus [22] = species on record: Mus musculus; assay: Antipsychotic activity against GPR68 knockout C57BL/6 mouse assessed as cued memory retrieval by Morris water maze test; assay type: functional, organism-based
[23] = Toxicity in C57BL/6 mouse assessed as cued memory retrieval by Morris water maze test; details: in vivo
[24] = Positive allosteric modulator activity at GPR68 E160K mutant transfected in human HEK293T cells assessed as proton-mediated calcium release at 10 uM incubated for 10 mins by Fluo-4 Direct calcium dye based FLIPR assay (reference value: 6.79 +/- 0.02); assay type: cell-based; details: HEK-293T
[25] = molecular target: T1, G-protein coupled receptor 68; assay: Positive allosteric modulator activity at HA-tagged GPR68 expressed in human HEK293T cells assessed as activation of PKA at pH 7.4 by immunoblotting analysis; assay type: cell-based; details: filed as positive allosteric modulator
Procedure, shortened: (§4)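 HEK293 cells stably expressing N-terminal HA-tagged human GPR68 (vector-only line as control), selected with 250 μg/ml G418. Confluent cells were switched to Hams-F12 at pH 8.0 or 7.4 for 1 h, then given vehicle or 50 μM compound for 10 min. Lysate immunoblots were probed for HA, total VASP, p-p42/p44 and β-actin, read with infrared-fluorophore secondaries.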

[26] = molecular target: G-prodeshotein coupled receptor 4 (Homo sapiens) (UniProt P46093); assay: Positive allosteric modulator activity at human GPR4 expressed in yeast assessed as Gq-yeast growth stimulation at 10 uM by microplate reader analysis
Chain of G-prodeshotein coupled receptor 4 (Homo sapiens) (P46093 whole entry, looked up): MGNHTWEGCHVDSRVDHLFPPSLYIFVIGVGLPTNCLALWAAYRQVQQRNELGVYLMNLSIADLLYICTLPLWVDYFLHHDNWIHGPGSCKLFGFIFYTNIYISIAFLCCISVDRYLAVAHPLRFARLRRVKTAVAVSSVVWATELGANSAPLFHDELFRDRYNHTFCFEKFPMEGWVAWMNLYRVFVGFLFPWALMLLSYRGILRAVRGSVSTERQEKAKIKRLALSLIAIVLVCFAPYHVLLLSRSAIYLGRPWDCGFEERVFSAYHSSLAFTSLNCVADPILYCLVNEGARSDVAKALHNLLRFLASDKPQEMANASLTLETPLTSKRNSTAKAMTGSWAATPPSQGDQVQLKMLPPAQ
Procedure, shortened: (§5)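 Gq-coupled yeast strain expressing receptor, in SD-His-Ura medium (pH 5.4) with 3-amino-1,2,4-triazole at a level giving moderate ligand-free growth (OD 0.2–0.6). Compound at 10 μM final, in triplicate. Starting OD600 0.02; growth 2–5 days at 30°C, read as OD600. Values are 100 × (well OD600 − plate median), given as % growth stimulation, mean ± SEM of three wells.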

[27] = molecular target: G-protein coupled receptor 65 (Homo sapiens, UniProt Q8IYL9); assay: Positive allosteric modulator activity at human GPR65 expressed in yeast assessed as Gq-yeast growth stimulation at 10 uM by microplate reader analysis; procedure, shortened: as §5
Chain of G-protein coupled receptor 65 (Q8IYL9 whole entry): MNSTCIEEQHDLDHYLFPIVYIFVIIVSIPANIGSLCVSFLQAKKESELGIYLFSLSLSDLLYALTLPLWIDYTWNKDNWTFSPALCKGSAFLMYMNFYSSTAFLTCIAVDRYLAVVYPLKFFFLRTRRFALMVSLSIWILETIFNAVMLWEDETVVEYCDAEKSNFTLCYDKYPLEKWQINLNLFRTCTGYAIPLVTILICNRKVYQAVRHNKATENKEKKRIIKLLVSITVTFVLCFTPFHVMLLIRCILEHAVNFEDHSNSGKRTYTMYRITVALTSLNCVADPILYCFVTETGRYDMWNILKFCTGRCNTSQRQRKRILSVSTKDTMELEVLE

[28] = molecular target: T1, G-protein coupled receptor 68; assay: Positive allosteric modulator activity at human GPR68 expressed in yeast assessed as Gq-yeast growth stimulation at 10 uM by microplate reader analysis; details: filed as positive allosteric modulator; procedure, shortened: as §5
[29] = molecular target: T1, G-protein coupled receptor 68; assay: Binding affinity to GPR68 expressed in human HEK293T cells assessed as cAMP production in presence of H+ proton by Split-luciferase based luminescence counter analysis; assay type: cell-based; details: filed as positive allosteric modulator; procedure, shortened: as §3
[30] = molecular target: T1, G-protein coupled receptor 68; assay: Positive allosteric modulator activity at HA-tagged GPR68 expressed in human HEK293T cells assessed as activation of p42/p44 MAP kinase at pH 7.4 by immunoblotting analysis; assay type: cell-based; details: filed as positive allosteric modulator; procedure, shortened: as §4

SMILES	EC50 [1] [nM]	Emax at 10 µM [3] [%]	EC50 [5] [nM]	Activity [7]	EC50 [8] [nM]	EC50 [10] [nM]	Activity [12]	Emax at 10 µM [13] [%]	EC50 [14] [nM]	Emax [15] [%]	Emax at 10 µM [16] [%]	Emax [19] [%]	Emax at 10 µM [20] [%]	Emax at 10 µM [21] [%]	EC50 [24] [nM]	other results
Nc1nc(NCc2ccccc2)nc(-c2cccc(CO)c2)n1 [ZINC32547799]	186	1.52	234	inactive	129	158	inactive	1.35	339	1.33	1.21	43.1	1.38	1.36	158	Activity [2]: Non-Toxic; Activity (Mus musculus [4]): inactive; Activity [6]: Toxic; Activity [9]: Non-Toxic; Activity [11]: inactive; Activity [17]: Non-Toxic; Activity [18]: Non-Toxic; Activity (Mus musculus [22]): inactive; Activity [23]: Non-Toxic
O=C1Nc2ccc(Cl)cc2C(c2ccccc2Cl)=NC1O (stereo not given)	–	–	–	inactive	–	–	inactive	–	–	–	–	–	–	–	–	Activity [25]: Active; Activity [26]: inactive; Activity [27]: inactive; Activity [28]: 2; pKb [29]: 5.92; Activity [30]: Active
Nc1nc(NCc2ccccc2)nc(-c2cc(F)cc(F)c2)n1	141	1.63	102	–	105	110	–	1.41	324	1.24	1.11	70.7	1.38	1.49	141	–
